Data: ChEMBL document CHEMBL1143714, “Nocardichelins A and B, siderophores from Nocardia strain acta 3026” (2007)
The source made the active and inactive calls. The rule behind the calls is not given here.

Columns and labels:
HepG2 = test: Growth inhibition of human HepG2 cells after 48 hrs; format: functional; settings: HepG2, 48 h
Procedure, shortened: (§1)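 Run per NCI guidelines. Cells grown in RPMI 1640 with 10% fetal calf serum, 5% CO2, humidified. Compounds added after 24 h as DMSO solutions at 0.1-10 µg/mL, 0.1% final DMSO, then 48 h further culture. Cell count by sulforhodamine B protein staining. GI50 (50% growth inhibition) and TGI derived.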

Saccharomyces cerevisiae = test: Growth inhibition against yeast after 48 hrs by agar plate diffusion assay; format: functional, organism-based
Procedure, shortened: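 10 µL sample aliquots applied to 6 mm filter disks placed on inoculated test plates; fungal plates incubated 48 h at temperature optimal for the test organism; activity read from growth inhibition on agar.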

[1] = Growth inhibition of human MCF cells after 48 hrs; format: functional; procedure, shortened: as §1
AGS = test: Growth inhibition of human AGS cells after 48 hrs; format: functional; procedure, shortened: as §1

GI50 (HepG2) [nM] | GI50 (AGS) [nM] | SMILES | TGI (HepG2) [nM] | Activity (Saccharomyces cerevisiae) | GI50 [1] [nM] | TGI [1] [nM] | TGI (AGS) [nM]
282 | 28.2 | CCCCCCCCCCCCC/C=C\C(=O)N(O)CCCCCNC(=O)CCC(=O)N(O)CCCCCNC(=O)[C@@H]1COC(c2ccccc2O)=N1 [NOCARDICHELIN A] | 471 | inactive | 202 | 538 | 202
69.9 | 44.7 | CCCCCCCCCCC/C=C\C(=O)N(O)CCCCCNC(=O)CCC(=O)N(O)CCCCCNC(=O)[C@@H]1COC(c2ccccc2O)=N1 [NOCARDICHELIN B] | 335 | inactive | 1130 | 3490 | 1500
